Shown are actives, neighbours in structure and some others; about 3.8% of the full set was active somewhere.
KCNQ1 block – inhibitors of human KCNQ1 potassium channel. CHO-K1 KCNQ1, FluxOR thallium flux fluorescence; stronger effect = higher value. B-score at 10 µM. 310,000 compounds, 1.3% hits. P51787;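 active = compounds whose thallium flux B-score, printed positive for inhibition, exceeds three library SD while starting fluorescence stays within three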;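 also: channel opened by potassium depolarization with thallium stimulus after 20 min compound exposure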
Target sequence (P51787 whole entry, looked up): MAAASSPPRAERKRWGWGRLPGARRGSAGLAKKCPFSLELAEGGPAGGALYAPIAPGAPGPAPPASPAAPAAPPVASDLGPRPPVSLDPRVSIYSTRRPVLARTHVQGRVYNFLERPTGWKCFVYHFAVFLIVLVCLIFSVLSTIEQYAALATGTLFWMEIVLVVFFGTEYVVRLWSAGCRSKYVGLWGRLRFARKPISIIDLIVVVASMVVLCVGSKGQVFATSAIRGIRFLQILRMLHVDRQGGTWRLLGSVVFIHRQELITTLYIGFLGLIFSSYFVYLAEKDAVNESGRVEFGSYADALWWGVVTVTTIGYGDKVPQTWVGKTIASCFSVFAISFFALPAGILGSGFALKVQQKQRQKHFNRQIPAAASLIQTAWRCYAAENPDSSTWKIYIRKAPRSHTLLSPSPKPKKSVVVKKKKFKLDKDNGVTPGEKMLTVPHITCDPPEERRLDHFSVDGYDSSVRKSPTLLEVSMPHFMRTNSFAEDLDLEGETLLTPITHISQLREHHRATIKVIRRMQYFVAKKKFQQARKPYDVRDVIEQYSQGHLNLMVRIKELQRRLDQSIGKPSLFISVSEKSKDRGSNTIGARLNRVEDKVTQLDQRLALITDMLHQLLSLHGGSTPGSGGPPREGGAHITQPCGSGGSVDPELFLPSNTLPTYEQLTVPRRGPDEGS
KCNK3 inh – human KCNK3 channel inhibition, primary screen | O14649 | CHO-KCNK3 thallium flux, FluxOR fluorescence; stronger effect = lower value | B-score at 10 µM | 340,000 compounds, 0.84% hits | AID 602410;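 active = B-score under library mean minus 4 SD, starting fluorescence ratio at most library mean plus 5 SD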;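 also: more negative B-score means stronger inhibition of thallium flux through KCNK3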
KCNQ1 pot – human KCNQ1 channel potentiation or activation | P51787 | CHO-K1 KCNQ1, thallium flux FluxOR fluorescence; stronger effect = higher value | B-score at 10 µM | AID 2648 | 310,000 compounds, 0.35% hits;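 active = fluorescence ratio B-score, a plate-corrected score, at least three library SD, with initial intensity B-score within 5 SD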
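Doses: Single concentration per compound, DMSO matched to controls | Test system: KCNQ1-transfected CHO-K1 cells | Timing: 90 min dye loading and 20 min compound exposure, both at room temperature | Measured by: Kinetic FluxOR thallium fluorescence, 10-s 1-Hz baseline, 110-s post-stimulus read | Medium: Assay buffer with matched DMSO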
KCNK9 inh – human KCNK9 channel inhibition | Q9NPC2 | HEK293 KCNK9, FluxOR thallium flux fluorescence; stronger effect = lower value | B-score at 10 µM | 310,000 compounds, 1.2% hits | AID 488922;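 active = ratio B-score over 3 SD below the library mean, with starting fluorescence within 5 SD of its mean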;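 also: negative B-score means less thallium flux so channel inhibition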
Kir21 block – blocks the mouse Kir2.1 inward-rectifier potassium channel. P35561. HEK293-Kir2.1, FluxOR thallium flux fluorescence; stronger effect = lower value. B-score at 10 µM. 310,000 compounds, 0.85% hits. AID 1672;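 active = fluorescence ratio B-score at or below minus 3 SD of library scores, with starting-brightness B-score within 2 SD, cut at about -4.2 in these data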;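 also: channel flux triggered by added potassium and thallium sulfate stimulus; B-score of peak minus minimum fluorescence over baseline after thallium stimulus; more negative B-score means stronger Kir2.1 block with less thallium influx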
hERG protect – hERG (human) protection from proarrhythmic block. CHO-hERG, FluxOR thallium flux, dofetilide IC70 present. activation (rescue from dofetilide block), less the hit threshold, % at 10 µM. 310,000 compounds, 0.51% hits;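 active = activation above the mean of controls blocked by dofetilide plus 5 SD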;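 also: thallium influx through hERG after potassium depolarization seen as dye fluorescence rise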
KCNK9 block conf – confirmation of human KCNK9 potassium channel inhibitors. shares compounds with KCNK9 inh. HEK293 KCNK9 cells, FluxOR thallium flux fluorescence. inhibition, % at 10 µM. 4,900 compounds, 43% hits. AID 492992;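 active = thallium signal inhibited by more than 5 SD of the compound-free buffer control wells, on both duplicate plates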;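 also: 0% = assay buffer control wells without compound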
Kir2-1 spec – tests whether KCNK9 modulators also affect mouse Kir2.1. inhibition, % at 10 µM. 4,900 compounds, 4% hits. Kir2.1 cells, FluxOR thallium flux fluorescence. AID 492993. shares compounds with KCNK9 inh;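 active = thallium signal drop more than 5 SD beyond the mean of the no-compound control wells, seen in both duplicate plates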;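 also: signal is fluorescence rise after thallium addition divided by baseline fluorescence; plate controls were assay buffer only for no effect and full block by chlorpromazine control for full effect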
HEK293 Tl ctr – second check of KCNK9 modulator effects in non-induced HEK293 cells | shares compounds with KCNK9 inh | FluxOR thallium flux | inhibition, % at 10 µM | 4,900 compounds, 40% hits;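 active = thallium signal drop beyond 5 SD of the untreated control mean, on both duplicate plates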;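 also: plate controls were buffer only IC0 wells for no effect and SID17386958 at its maximal inhibitory level for full effect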
* hit, by the source's call; i = inactive; / = not tested or not shown.

SMILES	KCNQ1 block	KCNK3 inh	KCNQ1 pot	KCNK9 inh	Kir21 block	hERG protect	KCNK9 block conf	Kir2-1 spec	HEK293 Tl ctr
CC1Nc2ncnc(N3CCc4ccccc4C3)c2N(Cc2ccc(Cl)cc2)C1=O (stereo not given)	i	i	i	-11*	0	-7	34%*	i	30%*
COc1ccc(-c2csc(NC(=O)C3=COCCO3)n2)cc1OC	/	i	/	/	/	/	/	/	/
O=C(COC(=O)C1CCC1)NCc1ccc(F)cc1	i	i	i	i	-0.81	-8	/	/	/
CCCCC1(CO)C(=O)N(c2ccccc2)N(c2ccccc2)C1=O	i	i	i	i	0.82	-5	/	/	/
Cc1ccc(-c2ccc(/C=C3\C(=O)ON=C3c3ccccc3)o2)c([N+](=O)[O-])c1	i	i	8*	i	-0.45	-48	i	i	32%*
O=C(N/N=C/c1c[nH]c2ccc(Br)cc12)c1ccn(Cc2ccc(Cl)cc2)n1	i	i	i	-15*	2.8	-4	49%*	i	i
Cc1noc(C)c1COC(=O)c1ccccc1NC(=O)Cc1ccccc1	i	i	i	i	-1.5	-8	/	/	/
CN(CC(=O)Nc1cccc2ccccc12)C(=O)c1cccc(S(=O)(=O)N(C)C)c1	i	i	i	i	0.58	-11	/	/	/
CC(C)Cc1cc(CNC(=O)C2CCC(=O)N(CCc3cccc(F)c3)C2)on1 (stereo not given)	i	i	i	i	-0.55	-5	/	/	/
COc1ccccc1-c1nc(C#N)c(N2CCc3ccccc3C2)o1	i	-13*	i	-21*	-0.41	-15	67%*	i	i
COc1ccc(CNC(=O)c2cc3ccccc3oc2=O)cc1	i	i	i	i	0.15	-2	/	/	/
CC(=O)Nc1cc2c(cc1Br)OCCO2	i	i	i	i	-0.33	-4	/	/	/
CCOC(=O)c1cocc1C(=O)O	/	i	/	/	/	/	/	/	/
CCC(C(=O)N(C(C)C)C(C)C)c1ccccc1 (stereo not given)	/	i	/	/	/	/	/	/	/
O=C(CN(Cc1ccc(Cl)cc1)C(=O)CNS(=O)(=O)c1ccc(F)cc1)NCC1CCCO1 (stereo not given)	i	i	i	i	1	-7	/	/	/
Cc1ccc(NC(=O)COc2ncnc3cc([N+](=O)[O-])ccc23)cc1S(=O)(=O)N1CCOCC1	i	i	i	i	-3.2	-10	/	/	/
Cc1c(C(=O)Nc2ccc3c(c2)OCO3)oc2ccccc12	i	i	i	-15*	0.84	-12	62%*	i	33%*
COc1ccc(-c2[nH]ncc2/C=C(/C#N)C(=O)NC2CCCCC2)cc1	i	i	i	i	-1	-10	i	i	i
CC1CC(=O)Nc2ccccc2N1C(=O)CSc1nnnn1C(C)C (stereo not given)	/	i	/	/	/	/	/	/	/
CCc1ccc(C(=O)COC(=O)c2ccc(-c3nnc(-c4ccccc4)o3)cc2)cc1	i	i	i	i	-0.95	-15	/	/	/
COc1ccccc1NC(=O)C1CCCN1C(=O)NC1CCCCC1 (stereo not given)	i	i	i	i	-0.38	-8	/	/	/
Cc1ccccc1Nc1nc(N)nc(CCl)n1	i	i	i	i	-1.8	-3	/	/	/
Cc1cc(C)c(NC(=O)CSc2nc3[nH]ncc3c(=O)[nH]2)c(C)c1	i	i	i	i	0.4	-11	/	/	/
CN(C(=O)c1cc2n(n1)C(C(F)(F)F)CC(c1ccco1)N2)c1ccc(OC(F)(F)F)cc1 (stereo not given)	i	i	i	i	-0.68	-6	/	/	/
COc1ccc(C(=O)N/C(=C\c2ccccc2)C(=O)Nc2ccccc2C(=O)O)cc1	i	i	i	i	-0.39	-4	/	/	/
SMILES	KCNQ1 block	KCNK3 inh	KCNQ1 pot	KCNK9 inh	Kir21 block	hERG protect	KCNK9 block conf	Kir2-1 spec	HEK293 Tl ctr
CCOC(=O)C[N+](CC)(CC)CC#Cc1ccccc1	i	i	i	i	-1.2	-12	/	/	/
O=C(/C=C/c1ccccc1)NC(NC(=S)Nc1cc(Cl)ccc1Cl)C(Cl)(Cl)Cl (stereo not given)	11*	i	i	i	1.1	-11	i	i	i
COc1ccc(/C(C)=N/NC(=O)c2sccc2-n2cccc2)cc1	i	i	i	i	0.2	-10	/	/	/
COc1ccc(NC(=O)c2cc([N+](=O)[O-])ccc2N2CCCC2)cc1S(N)(=O)=O	/	i	/	/	/	/	/	/	/
CCCCc1ccc(NC(=O)CN(C)CC(=O)Nc2ccccc2Cl)cc1	i	i	i	i	-0.53	-11	i	i	i
COc1ccccc1NC(=O)c1ccc(CN(c2cc(Cl)ccc2C)S(=O)(=O)c2ccccc2)cc1	i	i	i	i	0.47	-4	/	/	/
COc1ccc(C(=O)C2CCCN(C(=O)/C=C/c3cnc[nH]3)C2)c(C)c1 (stereo not given)	i	i	i	i	-0.52	-10	/	/	/
CC(C)CNC(=O)COC(=O)Cc1ccc(Cl)cc1	i	i	i	i	-0.96	-1	/	/	/
COc1ccc(Nc2ncnc3ccccc23)c(OC)c1	i	i	i	i	1.3	1	/	/	/
CC1CN(S(=O)(=O)c2cccc(C(=O)N(CCc3ccccc3)Cc3ccccc3)c2)CC(C)O1 (stereo not given)	i	i	i	i	0.79	-8	i	i	i
CC(CCc1ccc(O)cc1)NC1C2CC3CC(C2)CC1C3 (stereo not given)	i	i	i	i	-3.8	-4	/	/	/
CCOC(=O)COc1cc(N2C(=O)CSCC2=O)c(Cl)cc1Cl	i	i	i	i	-1.6	2	/	/	/
CC[C@]12C(=O)N(C)C[C@H]([C@@H]3C(=O)N(Cc4ccccc4)C(=O)[C@@H]31)N2C(=O)c1ccc(C(C)(C)C)cc1	/	i	/	/	/	/	/	/	/
CCc1nnc(NS(=O)(=O)c2ccc(N/C=C(\C=O)c3nc4cc(Cl)ccc4o3)cc2)s1	i	i	i	i	0	-15	i	i	i
O=C(Nc1ccccc1C(=O)O)c1ccc(Br)c(S(=O)(=O)NCc2ccccc2)c1	i	i	i	i	1.5	-9	/	/	/
CCCC[n+]1c(C)sc2cc(OC)ccc21	i	i	i	i	-0.09	-11	/	/	/
